In ChEMBL document CHEMBL1148752, “Dopamine/serotonin receptor ligands. 16.(1) Expanding dibenz[d,g]azecines to 11- and 12-membered homologues. Interaction with dopamine D(1)-D(5) receptors” (J Med Chem, 2007) one finds Ki data, which are given here for 14 compounds.

The target in one assay is D(1A) dopamine receptor (Homo sapiens, UniProt P21728). Nature of the assay: Displacement of [3H]SCH 23390 from human dopamine D1 receptor. The method, boiled down: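 Competition binding at cloned human receptors of the D1 family with [3H]SCH 23390 as radioligand; test ligand displacement expressed as Ki.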
Chain of D(1A) dopamine receptor (P21728 whole entry): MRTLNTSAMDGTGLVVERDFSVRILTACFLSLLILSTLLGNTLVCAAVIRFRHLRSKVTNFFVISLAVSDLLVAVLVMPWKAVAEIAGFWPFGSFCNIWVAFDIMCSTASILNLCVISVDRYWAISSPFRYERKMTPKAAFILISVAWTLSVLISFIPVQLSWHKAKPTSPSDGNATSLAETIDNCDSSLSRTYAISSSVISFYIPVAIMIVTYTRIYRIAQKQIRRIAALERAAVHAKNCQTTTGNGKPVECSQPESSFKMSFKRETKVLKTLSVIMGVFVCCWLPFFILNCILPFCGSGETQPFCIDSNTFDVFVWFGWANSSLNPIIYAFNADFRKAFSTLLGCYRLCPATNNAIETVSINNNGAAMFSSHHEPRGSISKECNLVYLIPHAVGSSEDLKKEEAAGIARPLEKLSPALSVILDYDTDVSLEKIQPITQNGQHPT
The next assay addresses D(2) dopamine receptor (Homo sapiens, UniProt P14416). Description: Displacement of [3H]spiperone from human dopamine D2L receptor expressed in HEK293 cells. Format: cell-based. Summed up:
(§1)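 Competition binding at cloned human receptors of the D2 family with [3H]spiperone as radioligand; test ligand displacement expressed as Ki.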

The next assay has as its target D(1B) dopamine receptor (Homo sapiens, UniProt P21918). Description: Displacement of [3H]SCH 23390 from human dopamine D5 receptor expressed in HEK293 cells. The assay is classed as cell-based.
Another assay has as its target D(3) dopamine receptor (Homo sapiens, UniProt P35462). Description: Displacement of [3H]spiperone from human dopamine D3 receptor expressed in CHO cells. The assay is classed as cell-based. Summed up: as §1
In the next assay the target is T1, D(4) dopamine receptor (Homo sapiens, UniProt P21917).
T1 sequence (P21917 whole entry): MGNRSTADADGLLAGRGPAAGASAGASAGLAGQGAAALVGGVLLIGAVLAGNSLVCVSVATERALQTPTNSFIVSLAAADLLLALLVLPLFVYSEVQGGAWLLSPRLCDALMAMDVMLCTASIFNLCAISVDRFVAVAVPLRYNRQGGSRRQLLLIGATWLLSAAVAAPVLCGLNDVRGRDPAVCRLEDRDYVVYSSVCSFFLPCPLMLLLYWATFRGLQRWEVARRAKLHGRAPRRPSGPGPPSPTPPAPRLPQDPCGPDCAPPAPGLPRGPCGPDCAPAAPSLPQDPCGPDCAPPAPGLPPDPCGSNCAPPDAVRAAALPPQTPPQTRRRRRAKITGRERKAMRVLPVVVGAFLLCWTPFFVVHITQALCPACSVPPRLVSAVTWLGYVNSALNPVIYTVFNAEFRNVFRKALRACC
Description: Displacement of [3H]spiperone from human dopamine D4.4 receptor expressed in CHO cells. The assay is classed as cell-based. The method, boiled down: as §1

Chain of D(3) dopamine receptor (P35462 whole entry): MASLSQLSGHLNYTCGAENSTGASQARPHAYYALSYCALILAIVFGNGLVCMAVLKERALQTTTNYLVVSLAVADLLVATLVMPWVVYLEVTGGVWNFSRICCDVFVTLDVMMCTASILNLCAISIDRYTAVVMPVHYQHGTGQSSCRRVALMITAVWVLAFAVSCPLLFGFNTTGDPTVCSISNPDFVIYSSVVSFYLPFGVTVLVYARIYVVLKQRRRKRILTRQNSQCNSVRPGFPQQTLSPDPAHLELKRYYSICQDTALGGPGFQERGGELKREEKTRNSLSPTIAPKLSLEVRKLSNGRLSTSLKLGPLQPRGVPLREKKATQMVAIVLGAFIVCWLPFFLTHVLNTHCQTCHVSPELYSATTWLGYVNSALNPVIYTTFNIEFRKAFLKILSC
Chain of D(1B) dopamine receptor (P21918 whole entry): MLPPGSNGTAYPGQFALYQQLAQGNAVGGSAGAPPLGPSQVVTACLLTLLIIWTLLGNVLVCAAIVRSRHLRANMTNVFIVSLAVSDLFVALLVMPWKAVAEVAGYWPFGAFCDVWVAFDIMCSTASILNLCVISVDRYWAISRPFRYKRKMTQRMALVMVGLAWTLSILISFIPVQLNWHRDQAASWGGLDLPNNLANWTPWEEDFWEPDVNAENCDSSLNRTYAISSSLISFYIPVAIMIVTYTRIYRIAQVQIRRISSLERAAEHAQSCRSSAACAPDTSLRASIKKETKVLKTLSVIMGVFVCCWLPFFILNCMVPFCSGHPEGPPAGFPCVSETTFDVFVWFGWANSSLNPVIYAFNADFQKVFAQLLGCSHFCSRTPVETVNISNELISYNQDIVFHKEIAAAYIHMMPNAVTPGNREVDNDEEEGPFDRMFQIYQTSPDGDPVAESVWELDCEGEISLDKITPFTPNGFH
Chain of D(2) dopamine receptor (P14416 whole entry): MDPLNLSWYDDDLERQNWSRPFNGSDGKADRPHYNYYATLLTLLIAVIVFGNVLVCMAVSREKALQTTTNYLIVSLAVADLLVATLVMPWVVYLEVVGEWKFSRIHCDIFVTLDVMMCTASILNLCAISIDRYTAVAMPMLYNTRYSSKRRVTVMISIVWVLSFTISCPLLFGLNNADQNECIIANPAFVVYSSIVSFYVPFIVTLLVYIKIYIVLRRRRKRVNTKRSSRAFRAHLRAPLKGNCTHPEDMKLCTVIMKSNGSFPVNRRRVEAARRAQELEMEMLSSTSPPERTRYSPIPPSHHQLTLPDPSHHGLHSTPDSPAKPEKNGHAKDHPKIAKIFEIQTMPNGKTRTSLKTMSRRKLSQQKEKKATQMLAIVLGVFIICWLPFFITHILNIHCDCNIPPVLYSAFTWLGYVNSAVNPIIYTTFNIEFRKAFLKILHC

As for `COc1ccc2c(c1)CCCN1CCCc3ccccc3C21` (stereo unspecified), the Ki at D(1A) dopamine receptor is > 10000 nM; at D(2) dopamine receptor, > 10000 nM; on D(1B) dopamine receptor, > 10000 nM; at D(3) dopamine receptor, > 10 µM; at D(4) dopamine receptor, > 10000 nM.
For `CN1CCCc2ccccc2Cc2ccc(O)cc2CCC1`, the inhibition constant (Ki) at D(1A) dopamine receptor was 83 nM; on D(2) dopamine receptor, 382 nM; on D(1B) dopamine receptor, 95 nM; at D(3) dopamine receptor, 3.96 µM; on D(4) dopamine receptor it was 422 nM.
On the same counts, the results for `COc1cc2c(cc1Cl)CCN1CCCc3ccccc3C21` (stereo unspecified) are > 10000 nM, > 10000 nM, > 10000 nM, > 10 µM and > 10000 nM.
On the same counts, the results for `CN1CCCc2ccccc2Cc2ccc(O)cc2CC1` are 3.2 nM, 74 nM, 9.8 nM, 0.1 µM and 60.1 nM.
On to `COc1ccc2c(c1)CCCN(C)CCCc1ccccc1C2`, for which the Ki on D(1A) dopamine receptor came out at 23.5 nM; on D(2) dopamine receptor it was 172 nM; on D(1B) dopamine receptor, 53 nM; at D(3) dopamine receptor, 1.35 µM; on D(4) dopamine receptor, 2870 nM.
For `CN1CCCc2ccccc2Cc2cc(O)ccc2CC1`, the Ki at D(1A) dopamine receptor stood at 70 nM; at D(2) dopamine receptor, 63 nM; on D(1B) dopamine receptor it was 69 nM; on D(3) dopamine receptor, 0.776 µM; on D(4) dopamine receptor it was 3750 nM.
For `COc1ccc2c(c1)CCN(C)CCCc1ccccc1C2`, in that order: 18.5 nM, 87 nM, 4.6 nM, 0.507 µM and 271 nM.
For `CN1CCCc2cc(O)ccc2Cc2ccccc2CC1`, the Ki was 13.9 nM at D(1A) dopamine receptor; 518 nM at D(2) dopamine receptor; 17 nM on D(1B) dopamine receptor; 6.12 µM at D(3) dopamine receptor; 2260 nM at D(4) dopamine receptor.
For the compound `COc1ccc2c(c1)CCN(C)CCc1ccccc1C2`, the inhibition constant Ki on D(1B) dopamine receptor was 54 nM.
As to `COc1ccc(CCN2CCCc3ccccc3C2)cc1Cl`, the Ki at D(1A) dopamine receptor was > 10000 nM; at D(2) dopamine receptor, > 10000 nM; at D(1B) dopamine receptor it was > 10000 nM; at D(3) dopamine receptor it was > 10 µM; at D(4) dopamine receptor, > 10000 nM.
`Oc1ccc2c(c1)CCCNCCc1ccccc1C2`: the inhibitory constant (Ki) was 291 nM at D(1A) dopamine receptor; 857 nM at D(2) dopamine receptor; 314 nM at D(1B) dopamine receptor; 6.9 µM at D(3) dopamine receptor; 4260 nM at D(4) dopamine receptor.
As for `COc1ccc2c(c1)Cc1ccccc1CCCN(C)CC2`, the inhibition constant Ki amounted to 137 nM at D(1A) dopamine receptor; 1400 nM at D(2) dopamine receptor; 75 nM at D(1B) dopamine receptor; 23.9 µM at D(3) dopamine receptor; 2760 nM at D(4) dopamine receptor.
On the same counts, the results for `COc1cc2c(cc1OC)Cc1ccccc1CCCN(C)CC2` are 579 nM, 1030 nM, 510 nM, 14.8 µM and 5050 nM.
In the case of `COc1ccc2c(c1)CCCN(C)CCc1ccccc1C2`, the inhibition constant (Ki) at D(1A) dopamine receptor was determined as 29.4 nM; at D(2) dopamine receptor it was 25 nM; at D(1B) dopamine receptor it was 55 nM; at D(3) dopamine receptor, 3.14 µM; at D(4) dopamine receptor, 1100 nM.
